Screening data: PubChem BioAssay, Johns Hopkins Ion Channel Center
RGS4 act: RGS4 potentiators or activators, primary screen, cell-based, HEK293 M3R inducible RGS4, calcium flux. carbachol calcium flux Fluo4; stronger effect = lower value. actives 0.92% (n = 310,000). B-score at 10 µM;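 active means B-score of the integrated calcium signal more than 4 SD below the library mean, with starting fluorescence not abnormally high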;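 further: negative B-score means reduced calcium response which marks RGS4 activation or potentiation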
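test system = HEK293 cells with stable M3R and inducible RGS4 | schedule = recording 10 s baseline at 1 Hz, 100 s post-agonist | technique = Fluo4-AM (2 µM) calcium-flux fluorescence, kinetic read | measure = Agonist-evoked peak-minus-minimum fluorescence over baseline, integrated ratio, B score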
MrgX1 allo act: positive allosteric modulators of MrgX1, primary screen, HEK293 cells, Fluo-4 calcium flux; Mas-related G-protein coupled receptor member X1 (Homo sapiens), Q96LB2; FDSS; stronger effect = higher value; B-score at 10 µM; actives 0.63% (n = 310,000);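 active means plate-corrected calcium response at least 3 library SD above typical, normal starting fluorescence, not activating the receptor alone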;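 further: compound read alongside a low EC10 to EC30 dose of BAM8-22 agonist; peak minus trough fluorescence over baseline measured at the second addition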
Target sequence (Q96LB2 whole entry, looked up): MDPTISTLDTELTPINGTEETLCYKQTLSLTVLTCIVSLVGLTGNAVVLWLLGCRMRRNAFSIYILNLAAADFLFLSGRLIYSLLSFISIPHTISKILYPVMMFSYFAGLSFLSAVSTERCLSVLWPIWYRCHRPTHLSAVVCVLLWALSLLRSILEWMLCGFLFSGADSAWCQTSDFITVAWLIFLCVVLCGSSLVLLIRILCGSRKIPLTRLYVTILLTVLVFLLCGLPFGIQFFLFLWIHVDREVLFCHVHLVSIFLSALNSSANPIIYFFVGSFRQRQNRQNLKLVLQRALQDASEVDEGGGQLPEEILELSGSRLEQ
MrgX1 ag: agonists of human MrgX1 receptor, primary screen, HEK293 cells, Fluo-4 calcium flux | Mas-related G-protein coupled receptor member X1 (Homo sapiens), Q96LB2 | AID 588627, 2011 | B-score at 10 µM | actives 0.44% (n = 310,000) | Fluo-4 calcium fluorescence, agonist mode; stronger effect = higher value;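 active means calcium response B-score plate-corrected fluorescence ratio at least 3 library SD, with starting fluorescence B-score inside 5 SD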
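Material – MrgX1-expressing HEK293 cells · Input – 15,000 cells seeded per well · Dosing – compound as first of three additions · Times – overnight seeding, then 1 h dark dye loading · Measured by – kinetic Fluo-4 NW fluorescence of intracellular calcium · Read-out – B-scored fluorescence response ratio · Benchmarks – positive and negative control wells on each plate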
RGS4 inh: RGS4 inhibitors, primary screen, cell-based, HEK293 M3R inducible RGS4, calcium flux. Regulator of G-protein signaling 4 (Homo sapiens), P49798. Fluo-4 calcium flux; stronger effect = higher value; triggered by carbachol at its EC20. B-score at 10 µM. actives 0.45% (n = 310,000). AID 463165, 2010;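 active means B-score, a plate-corrected calcium signal, over three deviations above library mean, with baseline fluorescence within five deviations of library mean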;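 further: RGS4 expression induced by doxycycline in cells with stable M3 receptor; B-score is computed from the integrated fluorescence ratio over baseline after carbachol; higher B-score means a larger calcium signal and so more RGS4 inhibition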
Target sequence (P49798 whole entry, looked up): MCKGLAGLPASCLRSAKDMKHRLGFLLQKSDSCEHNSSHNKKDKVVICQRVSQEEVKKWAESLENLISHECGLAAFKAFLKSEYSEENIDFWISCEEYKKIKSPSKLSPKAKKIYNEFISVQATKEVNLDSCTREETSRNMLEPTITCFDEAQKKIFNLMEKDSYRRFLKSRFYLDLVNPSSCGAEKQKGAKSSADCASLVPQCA
MrgX1 antagonist: antagonists of human MrgX1 receptor, primary screen, HEK293 cells, Fluo-4 calcium flux; AID 588676, 2011; actives 1.3% (n = 310,000); Mas-related G-protein coupled receptor member X1 (Homo sapiens), Q96LB2; B-score at 10 µM; BAM8-22 antagonism; stronger effect = lower value;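 active means calcium-response B-score plate-corrected more than 3 library SD below zero, starting fluorescence within 5 deviations, no agonist response on first addition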;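 further: peak minus trough fluorescence over baseline after final BAM8-22 challenge near maximal dose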
Starred values were filed as active, the others as inactive; i = inactive; x = not tested or not shown. A selection: hits, their analogues and other compounds. The true share with any hit is near 3.5%.

SMILES	RGS4 act	MrgX1 allo act	MrgX1 ag	RGS4 inh	MrgX1 antagonist
Cc1ccc(C)c(OCC(=O)NCC(c2ccco2)N2CCCCC2)c1 (centres undefined)	i	i	i	i	i
CC(=O)OC(C[N+]1(C)CCCCCC1)c1ccccc1 (centres undefined)	-7*	i	i	i	i
Cc1cc(O)c2c(-c3ccccc3)cc(=O)oc2c1	x	i	44*	x	i
O=C(c1nn(Cc2ccccc2)c(=O)c2ccccc12)N1CCc2ccccc2C1	-8.5*	i	i	i	i
N#C/C(=C(/O)CSc1ncn[nH]1)c1nc2ccccc2[nH]1	i	i	i	i	-6.1*
Cc1onc(-c2ccccc2)c1C(=O)N/N=C/C=C/c1ccccc1	i	i	i	i	i
CC1CCC(NC(=O)C2COc3ccccc3O2)CC1 (centres undefined)	i	i	i	i	i
CC1=C(C#N)C(c2ccoc2)C(C(=O)OCc2ccccc2)=C(N)S1 (centres undefined)	i	i	i	i	i
COc1ccc(C2=NOC(C(=O)NCCCN3CCOCC3)C2)cc1 (centres undefined)	i	i	i	i	-5.1*
Cc1ccc(Oc2ncccc2/C=N/OCc2ccc(Cl)cc2Cl)cc1	i	7.3*	i	i	i
Cc1ccc(S(=O)(=O)C2CS(=O)(=O)CC2O)cc1 (centres undefined)	i	i	i	i	i
Cc1ccc(/C=C/C(=O)N2CCCC(C(N)=O)C2)o1 (centres undefined)	i	i	i	i	i
CN1CCN(C(=O)CSc2nc(-c3cccs3)ccc2C#N)CC1	i	i	46*	i	i
CN(Cc1ccccc1)C(=O)COC(=O)COc1ccc(C#N)cc1	i	i	i	i	i
Cc1ccc(OP(=O)(Nc2c(C)n(C)n(-c3ccccc3)c2=O)Oc2ccc(C)cc2)cc1	i	i	i	i	i
Cc1sc2nc(CSC(C)C(=O)N(C)CC(=O)Nc3ccccc3C(F)(F)F)[nH]c(=O)c2c1C (centres undefined)	-7.1*	i	i	i	i
Cn1c(CCNC(=O)c2ccco2)nc2cc(NC(=O)C3CCCCC3)ccc21	i	i	i	i	i
COc1ccc(N2CCN(C(=O)c3ccc4c(c3)NC(=O)C(CSCc3cccc(F)c3)N4)CC2)cc1 (centres undefined)	i	i	36*	i	i
Cc1ccc(NC(=O)C2CCCN2S(=O)(=O)c2ccc3c(c2)n(C)c(=O)c(=O)n3C)cc1C (centres undefined)	-7*	i	i	i	i
CCOc1cc(N2CCOCC2)c(OCC)cc1NC(=O)COC(=O)COc1cc(C)cc(C)c1	i	i	i	i	i
CCN(Cc1ccccc1)C(c1cccs1)c1nnnn1C1CCCCC1 (centres undefined)	i	i	i	i	i
Brc1ccc(C2=Nn3c(nnc3-c3cccnc3)SC2)s1	i	i	i	i	i
CCOC(=O)c1[nH]c2ccc(F)cc2c1NC(=O)CCN1CCOCC1	i	i	i	i	i
CCOc1ccc(S(=O)(=O)N2CCC(C(=O)NC3CC3)CC2)cc1C	i	i	i	i	i
Cc1cccc(OCCSc2nc3ccccc3n2CCC(=O)O)c1	i	i	i	i	i
SMILES	RGS4 act	MrgX1 allo act	MrgX1 ag	RGS4 inh	MrgX1 antagonist
O=C(OCC(=O)N(CCc1ccccc1)Cc1ccccc1)c1ccccc1NCCO	-8.4*	i	i	i	i
C/C(=N\NC(=S)NCCc1ccccc1)c1ccc(O)cc1O	i	i	i	i	i
Cc1ccc2c(c1)S/C(=C/c1ccc[n+](C)c1)N2CCO	-7*	i	i	i	i
COc1cc2c(cc1NC(=S)Nc1cccc(C(F)(F)F)c1)oc1ccccc12	i	i	i	i	-5.7*
Cc1ccc(S(=O)(=O)N2[C@@H](c3cccc(Cl)c3)C(C(=O)O)=CC[C@H]2c2ccc(Cl)cc2)cc1	x	i	i	x	i
C[C@@H]1C2CC(C/C2=N\NC(=O)c2ccncc2)C1(C)C (some centres undefined)	i	i	i	i	i
N#C/C(=C/c1ccc(N2CCOCC2)o1)c1ccc(Br)cc1	i	i	39*	i	i
O=C1C2CC=CCC2C(=O)N1c1ccc(NCCc2ccc(Cl)cc2)c([N+](=O)[O-])c1 (centres undefined)	i	i	i	i	i
O=C(O)CCCCCN1C(=O)/C(=C\c2cn(-c3ccccc3)nc2-c2cccs2)SC1=S	-7*	i	i	i	i
COc1ccc(OC)c(N(CC(N)=O)S(=O)(=O)c2ccc(OC)c(OC)c2)c1	i	12*	i	i	i
Cc1nc2ccccn2c1C(=O)N/N=C/c1ccccc1	i	i	i	i	i
O=[N+]([O-])c1ccc(-n2nncc2-c2ccc(Cl)cc2)cc1	i	i	i	i	-4.9*
O=C(Oc1ccccc1)N1CCCC1	i	i	i	i	i
CCOc1cc(/C=C2/NC(=O)NC2=O)cc([N+](=O)[O-])c1O	i	i	i	i	-7.7*
Cc1ccc(C)n1-c1ccc(C(=O)N/N=C/c2ccncc2)cc1	i	10*	i	i	i
CC1CCCN(C(=O)COC(=O)CNC(=O)c2ccc(Br)cc2)C1 (centres undefined)	i	i	i	i	i
COCc1ccc(C(=O)N(C)CC2CCCN(CCc3ccc(OC)cc3)C2)o1 (centres undefined)	-7.5*	i	i	i	i
O=C(Nc1ccc(-c2nc3ccccc3s2)c(OC(=O)c2ccccc2)c1)c1ccccc1	i	i	i	i	-4.8*
CCOC(=O)N1CCN(S(=O)(=O)c2cc(Br)cnc2N)CC1	-7.4*	i	i	i	i
O=C(NCc1cccnc1)c1cccc(OC2CCN(Cc3ccc(CO)o3)CC2)c1	i	i	i	i	i
Cc1ccc(S(=O)(=O)NCC(=O)N(CC(=O)NCc2ccco2)Cc2ccccc2)cc1	i	i	36*	i	i
O=C(Nc1nc2c(F)cc(F)cc2s1)c1ccc([N+](=O)[O-])o1	i	8.6*	i	i	i
CCN1CCCC1CNC(=O)CCNC(=O)c1cc(OC)c(OC)c(OC)c1 (centres undefined)	i	i	i	i	-6.5*
COCCNS(=O)(=O)c1cc2[nH]c3c(c2cc1C)C(=O)CC(C)(C)C3	i	i	i	i	i
